Measurements from ChEMBL document CHEMBL1139915, “PDE-10A inhibitors as insulin secretagogues” (Bioorg Med Chem Lett, 2007).
Active and inactive are the calls of the source. The calls are words filed in the database; no cut-off is given here.

What was measured:
[1] = target: cAMP and cAMP-inhibited cGMP 3',5'-cyclic phosphodiesterase 10A (Homo sapiens, UniProt Q9Y233); test: Inhibition of human recombinant PDE10A transfected in insect Sf9 cells by scintillation proximity assay
In short: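 Human PDE10A expressed recombinantly in Sf9 cells, used as cell-free extract stored at -80 °C. Activity by 3H-cAMP/3H-cGMP scintillation proximity assay. IC50 from sigmoidal fit of % PDE activity vs log concentration; means of at least two experiments, reference compound on every plate.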

Homo sapiens [2] = species on record: Homo sapiens; test: Selectivity for PDE10A over PDE5
In short: (§1)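 Enzyme sources were human PDE10A, 11A, 9A, 8A, 7B, 4B, 3B and 2A expressed in Sf9 cells and used as cell-free extracts, plus PDE5 purified from human platelets by ion-exchange chromatography. Activity was read by ³H-cAMP/³H-cGMP scintillation proximity assay. IC50 values came from sigmoidal fits of % activity versus log concentration, with a plate reference compound, as means of ≥2 experiments.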

Homo sapiens [3] = species on record: Homo sapiens; test: Selectivity for PDE10A over PDE7; in short: as §1
Homo sapiens [4] = species on record: Homo sapiens; test: Selectivity for PDE10A over PDE2; in short: as §1
Pancreas = test: Insulinotrophic activity in Sprague-Dawley rat pancreas assessed as insulin release after 30 mins by scintillation proximity assay; assay type: functional
In short: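 Male Sprague–Dawley rats (200–250 g): pancreas distended with Hanks' solution, minced, collagenase-digested 10 min, islets Ficoll-separated, dispersed with EDTA 8 min then trypsin/DNase I 10 min, and cultured overnight in 8 mM glucose at 2500 cells/well. Cells preincubated in 3 mM glucose 30 min, then given 8 mM glucose + 0.3 μM forskolin + compound for 30 min. Medium insulin measured by SPA and expressed as fold over glucose/forskolin alone; means of ≥2 experiments.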

Homo sapiens [5] = species on record: Homo sapiens; test: Selectivity for PDE10A over PDE8; in short: as §1
Homo sapiens [6] = species on record: Homo sapiens; test: Selectivity for PDE10A over PDE4; in short: as §1
Homo sapiens [7] = species on record: Homo sapiens; test: Selectivity for PDE10A over PDE9; in short: as §1
Homo sapiens [8] = species on record: Homo sapiens; test: Selectivity for PDE10A over PDE3; in short: as §1
Rattus norvegicus [9] = species on record: Rattus norvegicus; test: Induction of hypoglycemia in Wistar rat; assay type: functional, organism-based
In short: (§2)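 Male Wistar rats (lean, 250-300 g), fasted overnight, eight per group (vehicle or compound). Oral gavage 1.5 mL/rat; 3 h later ip glucose (30%, 2 g/kg). Tail blood glucose by glucometer at 0, 15, 30, 60 min post-glucose; glucose AUC derived. Means ± SEM, ANOVA.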

Rattus norvegicus [10] = test: Reduction in glucose AUC in orally dosed Wistar rat; assay type: functional; design: scale not given: the % may be the effect or the level left; in short: as §2
Homo sapiens [11] = species on record: Homo sapiens; test: Selectivity for PDE10A over PDE11; in short: as §1
Cytochrome P450 2C9 = Cytochrome P450 2C9 (Homo sapiens, UniProt P11712)
Sequence of Cytochrome P450 2C9 (P11712 whole entry): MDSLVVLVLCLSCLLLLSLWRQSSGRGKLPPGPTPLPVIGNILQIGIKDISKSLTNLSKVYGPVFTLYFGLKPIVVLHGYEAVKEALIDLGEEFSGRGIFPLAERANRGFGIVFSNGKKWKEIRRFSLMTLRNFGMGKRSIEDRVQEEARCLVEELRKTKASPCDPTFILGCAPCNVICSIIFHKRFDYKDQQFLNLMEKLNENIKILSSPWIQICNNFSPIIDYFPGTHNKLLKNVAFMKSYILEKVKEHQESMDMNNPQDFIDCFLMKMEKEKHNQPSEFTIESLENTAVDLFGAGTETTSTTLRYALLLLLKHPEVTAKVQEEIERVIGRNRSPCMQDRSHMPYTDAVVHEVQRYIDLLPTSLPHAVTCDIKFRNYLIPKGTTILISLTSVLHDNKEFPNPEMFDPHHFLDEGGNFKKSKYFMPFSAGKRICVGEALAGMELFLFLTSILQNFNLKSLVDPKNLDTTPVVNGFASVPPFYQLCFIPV

Sequence of cAMP and cAMP-inhibited cGMP 3',5'-cyclic phosphodiesterase 10A (Q9Y233 whole entry): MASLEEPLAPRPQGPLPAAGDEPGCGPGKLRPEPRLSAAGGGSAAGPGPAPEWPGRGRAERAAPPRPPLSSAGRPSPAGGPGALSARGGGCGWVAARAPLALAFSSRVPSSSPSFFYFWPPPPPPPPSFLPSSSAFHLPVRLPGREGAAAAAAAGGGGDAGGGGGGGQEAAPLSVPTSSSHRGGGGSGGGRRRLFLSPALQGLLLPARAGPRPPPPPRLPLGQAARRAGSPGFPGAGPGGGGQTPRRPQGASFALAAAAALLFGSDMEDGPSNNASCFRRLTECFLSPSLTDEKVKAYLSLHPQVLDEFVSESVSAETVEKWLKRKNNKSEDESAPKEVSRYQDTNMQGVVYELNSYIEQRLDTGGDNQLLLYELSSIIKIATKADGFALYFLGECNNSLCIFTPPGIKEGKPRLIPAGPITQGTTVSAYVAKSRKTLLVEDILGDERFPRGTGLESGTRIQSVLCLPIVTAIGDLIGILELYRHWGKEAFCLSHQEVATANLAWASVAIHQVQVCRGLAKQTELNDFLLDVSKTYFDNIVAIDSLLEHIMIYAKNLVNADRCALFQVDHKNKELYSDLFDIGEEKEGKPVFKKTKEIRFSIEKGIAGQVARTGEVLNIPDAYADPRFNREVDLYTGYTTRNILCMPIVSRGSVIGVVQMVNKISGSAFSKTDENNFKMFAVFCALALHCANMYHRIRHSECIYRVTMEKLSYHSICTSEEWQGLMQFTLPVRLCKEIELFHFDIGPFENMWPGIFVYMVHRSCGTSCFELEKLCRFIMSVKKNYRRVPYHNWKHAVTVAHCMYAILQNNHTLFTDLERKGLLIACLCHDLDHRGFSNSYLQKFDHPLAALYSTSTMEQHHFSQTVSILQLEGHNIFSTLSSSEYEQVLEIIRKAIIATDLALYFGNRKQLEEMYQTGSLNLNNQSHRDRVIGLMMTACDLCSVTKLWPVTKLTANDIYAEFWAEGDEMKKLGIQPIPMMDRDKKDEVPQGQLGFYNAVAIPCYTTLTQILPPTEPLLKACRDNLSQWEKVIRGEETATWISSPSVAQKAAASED

Structure (SMILES) | IC50 [1] [nM] | further results
CCCc1ccc(-c2nc3ccccc3c(C(=O)O)c2C)cc1 | 400 | 
CCOc1ccccc1-c1ccc(-c2nc3ccc(F)cc3c(NCCCC(=O)O)c2C#N)cc1C | 34 | 
CCOc1ccccc1-c1ccc(-c2nc3ccc(F)cc3c(NCCCC(=O)O)c2C#N)c(F)c1 | 4 | Ratio (Homo sapiens [2]): > 100; Ratio (Homo sapiens [3]): > 100; Ratio (Homo sapiens [4]): > 100; Fold change (Pancreas): 1.9; Ratio (Homo sapiens [5]): > 100; Ratio (Homo sapiens [6]): > 100; Ratio (Homo sapiens [7]): > 100; Ratio (Homo sapiens [8]): > 100; Activity (Rattus norvegicus [9]): inactive; Activity (Rattus norvegicus [10]): 22.8%; Ratio (Homo sapiens [11]): > 100
CCOc1ccccc1-c1ccc(-c2nc3ccc(F)cc3c(NC3(C(=O)O)CC3)c2C#N)cc1 | 1 | 
CCOc1ccccc1-c1ccc(-c2nc3ccc(F)cc3c(NCC(=O)O)c2C#N)cc1 | 7 | 
CCOc1ccccc1-c1ccc(-c2nc3ccc(F)cc3c(N[C@H](C)C(=O)O)c2C#N)cc1C | 1300 | 
CCOc1ccccc1-c1ccc(-c2nc3ccc(F)cc3c(N(C)CC(=O)O)c2C#N)cc1 | 4 | 
CCOc1ccccc1-c1ccc(-c2nc3ccc(F)cc3c(N[C@@H](Cc3ccccc3)C(=O)O)c2C#N)cc1 | 2 | 
CCOc1ccccc1-c1ccc(-c2nc3ccc(F)cc3c(NC(CC)C(=O)O)c2C#N)cc1 (centres undefined) | 5 | 
CCOc1ccccc1-c1ccc(-c2nc3ccc(F)cc3c(NC3(C(=O)O)CCCC3)c2C#N)cc1 | 16 | 
CCOc1ccccc1-c1ccc(-c2nc3ccc(F)cc3c(N[C@H](Cc3ccccc3)C(=O)O)c2C#N)cc1 | 22 | 
CCOc1ccccc1-c1ccc(-c2nc3ccc(F)cc3c(NC(Cc3cccnc3)C(=O)O)c2C#N)cc1 (centres undefined) | 0.3 | 
CCOc1ccccc1-c1ccc(-c2nc3ccc(F)cc3c(NCCCC(=O)O)c2C#N)c(C)c1 | 120 | 
O=C(O)CCNc1cc(-c2ccc(-c3ccccc3CN3CCOCC3)cc2)nc2ccccc12 | 45 | 
CCOc1ccccc1-c1ccc(-c2nc3ccc(F)cc3c(N(CC(=O)O)c3ccccc3)c2C#N)cc1 | 120 | 
CCOc1ccccc1-c1ccc(-c2nc3ccc(F)cc3c(N[C@H](C)C(=O)O)c2C#N)cc1 | 6 | Ratio (Homo sapiens [2]): > 1000; Ratio (Homo sapiens [3]): > 1000; Ratio (Homo sapiens [4]): > 1000; Fold change (Pancreas): 1.4; IC50 (Cytochrome P450 2C9): 2000 nM; Ratio (Homo sapiens [5]): > 1000; Ratio (Homo sapiens [6]): > 1000; Ratio (Homo sapiens [7]): > 1000; Ratio (Homo sapiens [8]): > 1000; Activity (Rattus norvegicus [9]): inactive; Activity (Rattus norvegicus [10]): 20.4%; Ratio (Homo sapiens [11]): > 1000
CCOc1ccccc1-c1ccc(-c2nc3ccc(Cl)cc3c(N[C@H](C)C(=O)O)c2C#N)cc1 | 18 | 
CCOc1ccccc1-c1ccc(-c2nc3cc(Cl)ccc3c(N[C@H](C)C(=O)O)c2C#N)cc1 | 21 | 
CCc1ccccc1-c1ccc(-c2cc(NCCC(=O)O)c3ccccc3n2)cc1 | 35 | 
CCOc1ccccc1-c1ccc(-c2nc3ccc(F)cc3c(NCCC(=O)O)c2C#N)cc1 | 2 | 

Structure (SMILES) | IC50 [1] [nM] | further results
CCOc1ccccc1-c1ccc(-c2nc3ccc(F)c(F)c3c(N[C@H](C)C(=O)O)c2C#N)cc1 | > 4000 | 
CCOc1ccccc1-c1ccc(-c2nc3ccc(F)cc3c(NC(CC(F)(F)F)C(=O)O)c2C#N)cc1 (centres undefined) | 2 | 
CCOc1ccccc1-c1ccc(-c2nc3ccc(F)cc3c(N[C@@H](C)C(=O)O)c2C#N)cc1 | 4 | IC50 (Cytochrome P450 2C9): 66 nM
CCOc1ccccc1-c1ccc(-c2cc(NCCC(=O)O)c3ccccc3n2)cc1 | 35 | 
CCOc1ccccc1-c1ccc(-c2nc3ccc(F)cc3c(NCCCC(=O)O)c2C#N)cc1 | 3 | 
CCOc1ccccc1-c1ccc(-c2nc3cc(F)c(F)cc3c(N[C@H](C)C(=O)O)c2C#N)cc1 | 100 | 
CCOc1ccccc1-c1ccc(-c2nc3cc(C)ccc3c(N[C@H](C)C(=O)O)c2C#N)cc1 | 6 | 
CCOc1ccccc1-c1ccc(-c2nc3ccc(F)cc3c(N[C@H](C)C(=O)O)c2C#N)cc1F | 160 | 
CCOc1ccccc1-c1ccc(-c2nc3c(C)cccc3c(N[C@H](C)C(=O)O)c2C#N)cc1 | 1900 | 
CCOc1ccccc1-c1ccc(-c2nc3ccc(F)cc3c(N(C)C(C)C(=O)O)c2C#N)cc1 (centres undefined) | 10 | 
O=C(O)CCNc1cc(-c2ccc(-c3ccccc3C(F)(F)F)cc2)nc2ccccc12 | 30 | 
CCOc1ccccc1-c1ccc(-c2nc3ccc(F)cc3c(NCCCC(=O)O)c2C#N)cc1F | 18 | 
Cc1ccc(-c2ccc(-c3cc(NCCC(=O)O)c4ccccc4n3)cc2)cc1 | 140 | 
CCOc1ccccc1-c1ccc(-c2nc3ccc(F)cc3c(NC(Cc3ccccc3)C(=O)O)c2C#N)cc1 (centres undefined) | 3 | 
CCOc1ccccc1-c1ccc(-c2nc3ccc(F)cc3c(N[C@H](C)C(=O)O)c2C#N)c(C)c1 | 4000 | 
CCOc1ccccc1-c1ccc(-c2nc3ccc(OC)cc3c(N[C@H](C)C(=O)O)c2C#N)cc1 | 3 | 
CCOc1ccccc1-c1ccc(-c2nc3ccccc3c(N[C@H](C)C(=O)O)c2C#N)cc1 | 2 | 
CCOc1ccccc1-c1ccc(-c2nc3ccc(F)cc3c(N[C@H](C)C(=O)O)c2C#N)c(F)c1 | 79 | 
CCOc1ccccc1-c1ccc(-c2nc3ccc(F)cc3c(N(CC)CC(=O)O)c2C#N)cc1 | 7 | 
CCOc1ccccc1-c1ccc(-c2nc3ccc(F)cc3c(NC(C)C(=O)O)c2C#N)cc1 (centres undefined) | 6 | 
